Source: ChEMBL document CHEMBL3525946, “Species comparison of in vivo P-glycoprotein-mediated brain efflux using mdr1a-deficient rats and mice” (Drug Metab Dispos, 2012)
One block for each compound: values may come before it.

How the values were obtained:
[1] = Total drug level in wild type Crl:CF1 mouse brain expressing Abcb1a mutant at 3 mg/kg/day administered through continuous minipump treatment for 3 days by UPLC-MS analysis; type: ADME, organism-based; details: other: continuous minipump, read-out: Drug uptake
In short: (§1)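 Subcutaneous osmotic minipump infusion for 3 days to steady state, implanted under isoflurane (rats 10 µl/h, mice 1 µl/h). Mdr1a-deficient (SD-Abcb1a knockout rats; Crl:CF1-Abcb1a mutant mice) and wild-type animals, n=3-5 per group. After decapitation, EDTA plasma and whole brain (homogenized 1:4 in 70% acetonitrile) were precipitated with internal standard. Parent and metabolites quantified by UPLC-MS. Mean ± SEM.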

[2] = Total plasma concentration in mdr1a-deficient Sprague-Dawley rat at 6 mg/kg/day administered through continuous minipump treatment for 3 days by UPLC-MS analysis; type: ADME, organism-based; details: other: continuous minipump; in short: as §1
[3] = Total plasma concentration in wild type Sprague-Dawley rat expressing Abcb1a at 6 mg/kg/day administered through continuous minipump treatment for 3 days by UPLC-MS analysis; type: ADME, organism-based; details: other: continuous minipump; in short: as §1
[4] = Unbound brain to plasma partition coefficient of the compound in wild type Sprague-Dawley rat expressing Abcb1a at 6 mg/kg/day administered through continuous minipump treatment for 3 days; type: ADME, organism-based; details: other: continuous minipump, read-out: K(p,uu,brain)
In short: (§2)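 Kp,uu is (Cbrain,total × fu,brain)/(Cplasma,total × fu,plasma). Total concentrations were measured at steady state after a 3-day subcutaneous minipump infusion in knockout or wild-type animals. Species-matched free fractions came from 5 h, 37°C equilibrium dialysis at 1 µM in naïve plasma and brain homogenate.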

[5] = Total brain to plasma partition coefficient of the compound in mdr1a-deficient mouse at 3 mg/kg/day administered through continuous minipump treatment for 3 days; type: ADME, organism-based; details: other: continuous minipump
In short: (§3)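 Kp is total brain concentration divided by total plasma concentration at steady state. Measured after a 3-day subcutaneous osmotic minipump infusion in mdr1a-deficient or wild-type rats or mice, n=3-5. Concentrations determined by UPLC-MS in plasma and in whole-brain homogenate (70% acetonitrile). Mean ± SEM.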

[6] = Total brain to plasma partition coefficient of the compound in wild type Sprague-Dawley rat expressing Abcb1a at 6 mg/kg/day administered through continuous minipump treatment for 3 days; type: ADME, organism-based; details: brain and plasma, other: continuous minipump; in short: as §3
[7] = Total drug level in mdr1a-deficient rat brain at 6 mg/kg/day administered through continuous minipump treatment for 3 days by UPLC-MS analysis; type: ADME, organism-based; details: other: continuous minipump, read-out: Drug uptake; in short: as §1
[8] = Unbound brain to plasma partition coefficient of the compound in mdr1a-deficient mouse at 3 mg/kg/day administered through continuous minipump treatment for 3 days; type: ADME, organism-based; details: other: continuous minipump, read-out: K(p,uu,brain); in short: as §2
[9] = Total plasma concentration in wild type Crl:CF1 mouse expressing Abcb1a mutant at 3 mg/kg/day administered through continuous minipump treatment for 3 days by UPLC-MS analysis; type: ADME, organism-based; details: other: continuous minipump; in short: as §1
[10] = Unbound brain to plasma partition coefficient of the compound in mdr1a-deficient rat at 6 mg/kg/day administered through continuous minipump treatment for 3 days; type: ADME, organism-based; details: other: continuous minipump, read-out: K(p,uu,brain); in short: as §2
[11] = Total brain to plasma partition coefficient of the compound in mdr1a-deficient rat at 6 mg/kg/day administered through continuous minipump treatment for 3 days; type: ADME, organism-based; details: brain and plasma, other: continuous minipump; in short: as §3
[12] = Total drug level in mdr1a-deficient mouse brain at 3 mg/kg/day administered through continuous minipump treatment for 3 days by UPLC-MS analysis; type: ADME, organism-based; details: other: continuous minipump, read-out: Drug uptake; in short: as §1
[13] = Percentage unbound in Crl:NMRI(Han) mouse plasma at 1 uM after 5 hrs by equilibrium dialysis method; type: ADME, cell-free
In short: (§4)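 Equilibrium dialysis (12-14 kDa membrane) of plasma or brain homogenate from naïve male Sprague-Dawley rats or Crl:NMRI(Han) mice. Donor side spiked to 1 µM final; receiver phosphate buffer pH 7.4; 37°C for 5 h. Buffer phase quantified by LC-MS. Brain fu corrected for homogenate dilution to intact tissue. Mean of two independent determinations.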

[14] = Total drug level in wild type Sprague-Dawley rat brain expressing Abcb1a at 6 mg/kg/day administered through continuous minipump treatment for 3 days by UPLC-MS analysis; type: ADME, organism-based; details: other: continuous minipump, read-out: Drug uptake; in short: as §1
[15] = Unbound brain to plasma partition coefficient of the compound in wild type Crl:CF1 mouse expressing Abcb1a mutant at 3 mg/kg/day administered through continuous minipump treatment for 3 days; type: ADME, organism-based; details: other: continuous minipump, read-out: K(p,uu,brain); in short: as §2
[16] = Percentage unbound in Crl:NMRI(Han) mouse brain at 1 uM after 5 hrs by equilibrium dialysis method; type: ADME, tissue-based; in short: as §4
[17] = Percentage unbound in Sprague-Dawley rat plasma at 1 uM after 5 hrs by equilibrium dialysis method; type: ADME, cell-free; in short: as §4
[18] = Percentage unbound in Sprague-Dawley rat brain at 1 uM after 5 hrs by equilibrium dialysis method; type: ADME, tissue-based; in short: as §4
[19] = Total brain to plasma partition coefficient of the compound in wild type Crl:CF1 mouse expressing Abcb1a mutant at 3 mg/kg/day administered through continuous minipump treatment for 3 days; type: ADME, organism-based; details: other: continuous minipump; in short: as §3
[20] = Total plasma concentration in mouse at 3 mg/kg/day administered through continuous minipump treatment for 3 days by UPLC-MS analysis; type: ADME, organism-based; details: other: continuous minipump; in short: as §1
[21] = Unbound brain to plasma partition coefficient of the compound in mdr1a-deficient mouse treated with venlafaxine at 12 mg/kg/day administered through continuous minipump treatment for 3 days; type: ADME, organism-based; details: other: continuous minipump, read-out: K(p,uu,brain); in short: as §2
[22] = Total plasma concentration in mdr1a-deficient rat treated with venlafaxine at 9 mg/kg/day administered through continuous minipump treatment for 3 days by UPLC-MS analysis; type: ADME, organism-based; details: other: continuous minipump; in short: as §1
[23] = Total drug level in wild type Crl:CF1 mouse brain expressing Abcb1a mutant treated with venlafaxine at 12 mg/kg/day administered through continuous minipump treatment for 3 days by UPLC-MS analysis; type: ADME, organism-based; details: other: continuous minipump, read-out: Drug uptake; in short: as §1
[24] = Total drug level in mdr1a-deficient mouse brain treated with venlafaxine at 12 mg/kg/day administered through continuous minipump treatment for 3 days by UPLC-MS analysis; type: ADME, organism-based; details: other: continuous minipump, read-out: Drug uptake; in short: as §1
[25] = Unbound brain to plasma partition coefficient of the compound in wild type Crl:CF1 mouse expressing Abcb1a mutant treated with venlafaxine at 12 mg/kg/day administered through continuous minipump treatment for 3 days; type: ADME, organism-based; details: other: continuous minipump, read-out: K(p,uu,brain); in short: as §2
[26] = Total drug level in wild type Sprague-Dawley rat brain expressing Abcb1a treated with venlafaxine at 9 mg/kg/day administered through continuous minipump treatment for 3 days by UPLC-MS analysis; type: ADME, organism-based; details: other: continuous minipump, read-out: Drug uptake; in short: as §1
[27] = Total brain to plasma partition coefficient of the compound in mdr1a-deficient mouse treated with venlafaxine at 12 mg/kg/day administered through continuous minipump treatment for 3 days; type: ADME, organism-based; details: other: continuous minipump; in short: as §3
[28] = Unbound brain to plasma partition coefficient of the compound in wild type Sprague-Dawley rat expressing Abcb1a treated with venlafaxine at 9 mg/kg/day administered through continuous minipump treatment for 3 days; type: ADME, organism-based; details: other: continuous minipump, read-out: K(p,uu,brain); in short: as §2
[29] = Total brain to plasma partition coefficient of the compound in wild type Crl:CF1 mouse expressing Abcb1a mutant treated with venlafaxine at 12 mg/kg/day administered through continuous minipump treatment for 3 days; type: ADME, organism-based; details: other: continuous minipump; in short: as §3
[30] = Unbound brain to plasma partition coefficient of the compound in mdr1a-deficient Sprague-Dawley rat treated with venlafaxine at 9 mg/kg/day administered through continuous minipump treatment for 3 days; type: ADME, organism-based; details: other: continuous minipump, read-out: K(p,uu,brain); in short: as §2
[31] = Total plasma concentration in wild type Crl:CF1 mouse expressing Abcb1a mutant treated with venlafaxine at 12 mg/kg/day administered through continuous minipump treatment for 3 days by UPLC-MS analysis; type: ADME, organism-based; details: other: continuous minipump; in short: as §1
[32] = Total plasma concentration in wild type Sprague-Dawley rat expressing Abcb1a treated with venlafaxine at 9 mg/kg/day administered through continuous minipump treatment for 3 days by UPLC-MS analysis; type: ADME, organism-based; details: other: continuous minipump; in short: as §1
[33] = Total brain to plasma partition coefficient of the compound in wild type Sprague-Dawley rat expressing Abcb1a treated with venlafaxine at 9 mg/kg/day administered through continuous minipump treatment for 3 days; type: ADME, organism-based; details: brain and plasma, other: continuous minipump; in short: as §3
[34] = Total brain to plasma partition coefficient of the compound in mdr1a-deficient rat treated with venlafaxine at 9 mg/kg/day administered through continuous minipump treatment for 3 days; type: ADME, organism-based; details: brain and plasma, other: continuous minipump; in short: as §3
[35] = Total plasma concentration in mdr1a-deficient mouse treated with venlafaxine at 12 mg/kg/day administered through continuous minipump treatment for 3 days by UPLC-MS analysis; type: ADME, organism-based; details: other: continuous minipump; in short: as §1
[36] = Total drug level in mdr1a-deficient rat brain treated with venlafaxine at 9 mg/kg/day administered through continuous minipump treatment for 3 days by UPLC-MS analysis; type: ADME, organism-based; details: other: continuous minipump, read-out: Drug uptake; in short: as §1

concentration at 72 h [1]: 25 ng/g | concentration at 72 h [2]: 22 ng/mL | concentration at 72 h [3]: 18 ng/mL | Kp uu at 72 h [4]: 0.19 | Kp at 72 h [5]: 1.3 | Kp at 72 h [6]: 0.19 | concentration at 72 h [7]: 14 ng/g | Kp uu at 72 h [8]: 0.64 | concentration at 72 h [9]: 51 ng/mL | Kp uu at 72 h [10]: 0.64 | Kp at 72 h [11]: 0.64 | concentration at 72 h [12]: 41 ng/g | fraction unbound at 5 h, 1 µM [13]: 0.002 | concentration at 72 h [14]: 3 ng/g | Kp uu at 72 h [15]: 0.25 | fraction unbound at 5 h, 1 µM [16]: 0.001 | fraction unbound at 5 h, 1 µM [17]: 0.001 | fraction unbound at 5 h, 1 µM [18]: 0.001 | Kp at 72 h [19]: 0.49 | concentration at 72 h [20]: 32 ng/mL
Compound: O=C1CCc2ccc(OCCCCN3CCN(c4cccc(Cl)c4Cl)CC3)cc2N1 [ARIPIPRAZOLE]

Kp uu at 72 h [21]: 1.4 | concentration at 72 h [22]: 10 ng/mL | concentration at 72 h [23]: 25 ng/g | concentration at 72 h [24]: 77 ng/g | Kp uu at 72 h [25]: 0.29 | concentration at 72 h [26]: 9.3 ng/g | Kp at 72 h [27]: 7 | Kp uu at 72 h [28]: 0.34 | Kp at 72 h [29]: 1.5 | Kp uu at 72 h [30]: 2 | concentration at 72 h [31]: 17 ng/mL | concentration at 72 h [32]: 6.8 ng/mL | Kp at 72 h [33]: 1.4 | fraction unbound at 5 h, 1 µM [13]: 0.8 | Kp at 72 h [34]: 8.9 | fraction unbound at 5 h, 1 µM [16]: 0.16 | fraction unbound at 5 h, 1 µM [17]: 0.32 | fraction unbound at 5 h, 1 µM [18]: 0.08 | concentration at 72 h [35]: 11 ng/mL | concentration at 72 h [36]: 79 ng/g
Compound: CNCC(c1ccc(OC)cc1)C1(O)CCCCC1 (configuration not stated) [N-DESMETHYLVENLAFAXINE]

fraction unbound at 5 h, 1 µM [13]: 0.54 | fraction unbound at 5 h, 1 µM [17]: 0.2
Compound: Cc1nc2n(c(=O)c1CCN1CCC(c3noc4cc(F)ccc34)CC1)CC(O)CC2 (configuration not stated)
